This passage reports phage lysis inhibition and IC50 results from PubChem BioAssay AID624055 (Southern Research Specialized Biocontainment Screening …, 2012).

Structures are written as SMILES. Values joined by “and” are separate entries in the source; they are usually repeats but may differ in a detail not shown here. Equal values may be shown once. Active and inactive are the calls of the source.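 How the source made its calls: active means compounds specific to the target that block phage lysis by more than 30% when retested across doses; inactive means the rest, not confirmed on retesting.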

Test system in one experiment: not listed separately
As to the kind of experiment: E. coli EV36 sensitization to T7 phage – EV36 K1 hybrid, OD600, round 6, dose response (AID 624055). As to conditions: E. coli EV36 T7 phage lysis, OD600; at 50 µM (top of the series). The method, boiled down:
(§1)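 Material: Escherichia coli EV36, a K1:K-12 hybrid strain / Amount: overnight bacterial culture diluted 1:100 per well / Timing: 1.5 h compound pre-exposure, 3 h post-infection / Benchmarks: C7 decapsulation treatment as phage lysis control / Buffer or medium: LB growth medium / Detection: OD600 absorbance at phage infection and 3 h later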
Take `O=C(Nc1ccncc1)c1ccc2ncsc2c1`: the phage lysis inhibition was 121% (inactive).

For `O=C(Nc1cc(-c2ccc(OC(F)(F)F)cc2)sc1C(=O)O)c1cccc(F)c1`, the phage lysis inhibition is -12.3% (inactive).

Turning to `CC(C)(C)c1ccc(-c2cc(NC(=O)c3ccc(Br)s3)c(C(=O)O)s2)cc1`, the phage lysis inhibition is -10.5% (inactive).

Regarding `O=C(Nc1cc(-c2ccc(OCCCC(F)(F)F)cc2)sc1C(=O)O)c1cc(Br)c(Br)o1`, the phage lysis inhibition is -18.4% (inactive) and -21% (inactive).

As for `O=C(NCc1ccncc1)c1ccc2ncsc2c1`, the phage lysis inhibition is 128% (inactive).

Take `O=C(NC1CCNCC1)c1ccc2ncsc2c1`: the phage lysis inhibition was 135% (inactive).

Consider `O=C(NCCc1ccncc1)c1ccc2ncsc2c1`, for which the phage lysis inhibition is 127% (inactive).

With `O=C(Nc1cc(-c2ccc(OC(F)(F)F)cc2)sc1C(=O)O)c1cc2ccccc2o1`, the phage lysis inhibition is -11.1% (inactive).

As to `COc1cc2sc(NC(=O)c3ccc(Br)s3)nc2cc1F`, the phage lysis inhibition is -13% (inactive).

The next experiment deals with E. coli EV36 T7 phage lysis, OD600. The description is as above.
Settings: not given
In short, it runs like this: as §1
As a reminder, the IC50 is the concentration that inhibits the measured activity by half. With `CCCCOc1ccc(-c2cc(NC(=O)c3ccc(Br)o3)c(C(=O)O)s2)cc1`, the IC50 was < 6.25 µM.

Take `O=C(Nc1cc(-c2ccc(OCCC(F)(F)F)cc2)sc1C(=O)O)c1ccc(Br)o1`: the IC50 is < 6.25 µM.

`O=C(O)c1sc(-c2ccc(OCC(F)(F)F)cc2)cc1NC(=O)c1c(F)cc(F)cc1F`: the IC50 was < 6.25 µM.

In the case of `O=C(Nc1ccncc1)c1ccc2ncsc2c1`, the IC50 is < 6.25 µM.

In the case of `CCCCOc1ccc(-c2cc(NC(=O)c3c(F)cccc3F)c(C(=O)O)s2)cc1`, the IC50 was < 6.25 µM.

Regarding `CCOc1ccc(-c2cc(NC(=O)c3c(F)cccc3C(F)(F)F)c(C(=O)O)s2)cc1`, the IC50 is < 6.25 µM.

`O=C(O)c1sc(-c2ccc(OCC(F)(F)F)cc2)cc1NC(=O)c1c(F)cccc1F`: the IC50 is < 6.25 µM.

Consider `O=C(O)c1sc(-c2ccc(OCCCC(F)(F)F)cc2)cc1NC(=O)c1c(F)cccc1F`, for which the IC50 is < 6.25 µM.

For the compound `O=C(O)c1sc(-c2ccc(OC(F)(F)F)cc2)cc1NC(=O)c1c(F)cccc1F`, the IC50 is < 6.25 µM.

As for `O=C(O)c1sc(-c2ccc(OCCC(F)(F)F)cc2)cc1NC(=O)c1c(F)cc(F)cc1F`, the IC50 was < 6.25 µM.

With `CCCc1ccc(-c2cc(NC(=O)c3ccc(Br)o3)c(C(=O)O)s2)cc1`, the IC50 is < 6.25 µM.

As for `CCCc1ccc(-c2cc(NC(=O)c3c(F)cccc3F)c(C(=O)O)s2)cc1`, the IC50 was < 6.25 µM.

Turning to `CCCOc1ccc(-c2cc(NC(=O)c3c(F)cc(F)cc3F)c(C(=O)O)s2)cc1`, the IC50 is < 6.25 µM.

For `O=C(Nc1cc(-c2ccc(OCC(F)(F)F)cc2)sc1C(=O)O)c1ccc(Br)o1`, the IC50 is < 6.25 µM.

Take `O=C(Nc1cc(-c2ccc(OC(F)(F)F)cc2)sc1C(=O)O)c1ccc(Br)o1`: the IC50 is < 6.25 µM.

As for `CCCCOc1ccc(-c2cc(NC(=O)c3c(F)cc(F)cc3F)c(C(=O)O)s2)cc1`, the IC50 was < 6.25 µM.

For `CCCCOc1ccc(-c2cc(NC(=O)c3cc(Br)c(Br)o3)c(C(=O)O)s2)cc1`, the IC50 is < 6.25 µM.

Regarding `CCCc1ccc(-c2cc(NC(=O)c3c(F)cc(F)cc3F)c(C(=O)O)s2)cc1`, the IC50 is < 6.25 µM.

For the compound `O=C(Nc1cc(-c2ccc(OCCCC(F)(F)F)cc2)sc1C(=O)O)c1ccc(Br)o1`, the IC50 is < 6.25 µM.

`O=C(O)c1sc(-c2ccc(OCCCC(F)(F)F)cc2)cc1NC(=O)c1c(F)cc(F)cc1F`: the half-maximal inhibitory concentration (IC50) is < 6.25 µM.

For the compound `[N-]=[N+]=NCCOc1ccc(-c2cc(NC(=O)c3c(F)cccc3F)c(C(=O)O)s2)cc1`, the IC50 was < 6.25 µM.

In the case of `CCCc1ccc(-c2cc(NC(=O)c3cc(Br)c(Br)o3)c(C(=O)O)s2)cc1`, the half-inhibitory concentration (IC50) is < 6.25 µM.

As for `COc1ccc2nc(NC(=O)c3ccc(Br)s3)sc2c1`, the IC50 is < 0.21 µM.

Consider `O=C(O)c1sc(-c2ccc(OCCC(F)(F)F)cc2)cc1NC(=O)c1c(F)cccc1F`, for which the IC50 was < 6.25 µM.

As for `CCOc1ccc(-c2cc(NC(=O)c3c(F)cccc3F)c(C(=O)O)s2)cc1`, the IC50 was < 6.25 µM.

With `CCOc1ccc(-c2cc(NC(=O)c3c(F)cc(F)cc3F)c(C(=O)O)s2)cc1`, the IC50 is < 6.25 µM.
